Laboratory results taken from ChEMBL document CHEMBL1147266, “New dammarane triterpenes from the aerial parts of Ibicella lutea grown in Argentina” (J Nat Prod, 2003).
Converted amounts (≈) assume the structure as drawn.

Legend:
Type in all cases: functional, cell-based
A549 = experiment: Cytotoxicity against human A549 cells after 3 days by crystal violet staining; conditions: A549, 72 h
In short: (§1)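 Cells kept in log-phase growth in EMEM with nonessential amino acids, 2.0 mM L-glutamine, 5% FCS, 10^-2 M NaHCO3 and penicillin/streptomycin. Trypsin-harvested cells seeded at 1×10^4/well in 24-well dishes with graded sample concentrations, drug-free growth controls included, in duplicate. Incubated 3 days at 37 °C, 5% CO2, then crystal violet stained for approximate IC50. Coulter counts of trypsinized cells gave %G dose-response curves for IC50.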

[1] = Cytotoxicity against human H116 cells after 3 days by crystal violet staining; conditions: H116, 72 h; in short: as §1
PSN1 = experiment: Cytotoxicity against human PSN1 cells after 3 days by crystal violet staining; conditions: PSN1, 72 h; in short: as §1
T98G = experiment: Cytotoxicity against human T98G cells after 3 days by crystal violet staining; conditions: 72 h; in short: as §1
HT-29 = experiment: Cytotoxicity against human HT-29 cells after 3 days by crystal violet staining; conditions: HT-29, 72 h; in short: as §1

Row | SMILES | IC50 (A549) [µg/mL] | IC50 [1] [µg/mL] | IC50 (PSN1) [µg/mL] | IC50 (T98G) [µg/mL] | IC50 (HT-29) [µg/mL]
1 | CC(=O)O[C@@H]1C[C@@H]2[C@@]3(C)[C@H](OC(C)=O)C[C@@H](OC(C)=O)C(C)(C)[C@@H]3CC[C@@]2(C)[C@]2(C)CC[C@H]([C@]3(C)CC[C@H](C(C)(C)O)O3)[C@@H]12 (relative stereo) | > 5 | > 5 | > 5 | > 5 | –
2 | CC(=O)O[C@H]1CC[C@]2(C)[C@H]3C[C@@H](OC(C)=O)[C@@H]4[C@@H]([C@]5(C)CC[C@@H](C(C)(C)OC(C)=O)O5)CC[C@@]4(C)[C@]3(C)CC[C@H]2C1(C)C | > 5 | > 5 | > 5 | > 5 | –
3 | CC(C)(O)[C@@H]1CC[C@@](C)([C@H]2CC[C@]3(C)[C@@H]2[C@H](O)C[C@@H]2[C@@]4(C)CC[C@H](O)C(C)(C)[C@@H]4CC[C@]23C)O1 (relative stereo) | 5 (≈ 10.5 µM) | 5 (≈ 10.5 µM) | – | – | –
4 | CC(=O)O[C@H]1CC[C@]2(C)[C@H]3C[C@@H](OC(C)=O)[C@@H]4[C@@H]([C@]5(C)CC[C@@H](C(C)(C)O)O5)CC[C@@]4(C)[C@]3(C)CC[C@H]2C1(C)C | 5 (≈ 8.92 µM) | 5 (≈ 8.92 µM) | – | – | –
5 | CC(=O)O[C@@H]1C[C@@H](O)[C@]2(C)[C@H]3C[C@@H](O)[C@@H]4[C@@H]([C@]5(C)CC[C@H](C(C)(C)O)O5)CC[C@@]4(C)[C@]3(C)CC[C@H]2C1(C)C (relative stereo) | > 10 | > 10 | – | – | > 10
6 | CC(=O)O[C@@H]1C[C@@H]2[C@@]3(C)[C@H](OC(C)=O)C[C@@H](OC(C)=O)C(C)(C)[C@@H]3CC[C@@]2(C)[C@]2(C)CC[C@H]([C@]3(C)CC[C@H](C(C)(C)OC(C)=O)O3)[C@@H]12 | – | 5 (≈ 7.57 µM) | – | – | –
7 | CC(C)(O)[C@H]1CC[C@@](C)([C@H]2CC[C@]3(C)[C@@H]2[C@H](O)C[C@@H]2[C@@]4(C)[C@H](O)C[C@@H](O)C(C)(C)[C@@H]4CC[C@]23C)O1 | > 10 | > 10 | – | – | > 10
8 | CC(=O)O[C@H]1CC[C@]2(C)[C@H]3C[C@@H](O)[C@@H]4[C@@H]([C@]5(C)CC[C@@H](C(C)(C)O)O5)CC[C@@]4(C)[C@]3(C)CC[C@H]2C1(C)C | > 5 | > 5 | > 5 | > 5 | –
9 | CC(=O)O[C@@H]1C[C@@H](OC(C)=O)[C@]2(C)[C@H]3C[C@@H](O)[C@@H]4[C@@H]([C@]5(C)CC[C@H](C(C)(C)O)O5)CC[C@@]4(C)[C@]3(C)CC[C@H]2C1(C)C (relative stereo) | > 10 | > 10 | – | – | > 10
